Laboratory results published in ChEMBL document CHEMBL4152213, “Synthesis and biological evaluation of 2,5-disubstituted furan derivatives as P-glycoprotein inhibitors for Doxorubicin resistance in MCF-7/ADR cell” (Eur J Med Chem, 2018).

Key:
Type in all cases: cell-based
[1] = Inhibition of P-gp in human MCF7/ADR cells assessed as cell viability after 48 hrs by MTT assay; conditions: NCI/ADR-RES
Procedure, shortened: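 MTT assay in MCF-7/ADR cells: cells incubated 48 h with or without compounds, then 5 mg/mL MTT added for 3–4 h at 37 °C, 5% CO2. Formazan dissolved in EtOH/DMSO (1:1), OD at 570 and 650 nm. Data are the mean of three independent determinations of triplicate samples.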

[2] = system: NCI/ADR-RES; assay: Cytotoxicity against human MCF7/ADR cells at 100 uM after 24 to 48 hrs by MTT assay relative to control
Procedure, shortened: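 MCF-7/ADR cells (RPMI 1640, 10% FBS, 37 °C, 5% CO2) exposed to compounds alone at 100 μM without Doxorubicin for 24 and 48 h. Viability by MTT: 5 mg/mL MTT, 3–4 h at 37 °C, formazan dissolved in EtOH/DMSO 1:1, OD at 570 and 650 nm. Cytotoxicity taken relative to untreated control.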

[3] = species on record: Homo sapiens; assay: Inhibition of P-gp in human MCF7/ADR cells assessed as assessed as potentiation of doxorubicin-induced antiproliferative activity by measuring doxorubicin antiproliferative activity at 20 uM after 2 days by MTT assay; parameters: scale not given: the % may be the effect or the level left
Procedure, shortened: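 MCF-7/ADR cells plated at 10,000/well, then treated the next day. Compounds at 20 μM plus Doxorubicin 5 μM for 2 days, washed twice, then Doxorubicin alone for 1 day. Read-out by MTT: 0.5 mg/mL, 1 h at 37 °C, DMSO, absorbance 570/630 nm. Growth inhibition given as % of untreated control. Eight wells per treatment; three independent determinations in triplicate.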

[4] = species on record: Homo sapiens; assay: Inhibition of P-gp in human MCF7/ADR cells assessed as increase in intracellular accumulation of doxorubicin at 20 uM after 2 days by fluorescence assay relative to doxorubicin alone
Procedure, shortened: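 MCF-7/ADR cells exposed to compounds at 20 μM for 2 days, with Doxorubicin 50 μM added on the second day. Cells trypsinized, washed twice in ice-cold PBS pH 7.4, kept on ice under 1 h, then cellular Doxorubicin fluorescence measured by flow cytometry. Doxorubicin-only cells set as 100% and untreated autofluorescence as 0%. Expressed as fold accumulation; three independent determinations in triplicate.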

Which EC50 [1] does the source give for O=C(c1ccc(-c2ccccc2Cl)o1)N1CCCc2ccccc21 here?
Its EC50 is 13.7 µM.

Which EC50 [1] does the source give for O=C(c1ccc(-c2ccccc2)o1)N1CCCc2ccccc21 here?
Its EC50 is 10.9 µM.

For COc1cc2c(cc1OC)CN(C(=O)c1ccc(-c3ccc(C)cc3)o1)CC2, which EC50 [1] is on record?
The EC50 was 5.23 µM.

Which Activity [2] does the source give for COc1cc2c(cc1OC)CN(C(=O)c1ccc(-c3ccc(Br)cc3)o1)CC2 here?
Its Activity is under 15%.

What about the Activity [3] of the same compound?
Its Activity is 79.8%.

And the fold change (FC) [4]?
The fold change (FC) was 5.

What about the EC50 [1] of the same compound?
Its EC50 is 4.34 µM.

Which EC50 [1] does the source give for O=C(c1ccc(-c2ccccc2Cl)o1)N1CCc2ccccc2C1 here?
The EC50 was 10.2 µM.

For O=C(c1ccc(-c2cccc(Cl)c2)o1)N1CCc2ccccc2C1, which EC50 [1] is on record?
Its EC50 is 18.2 µM.

For O=C(c1ccc(-c2ccccc2F)o1)N1CCc2ccccc2C1, which EC50 [1] is on record?
Its EC50 is 14.8 µM.

Which EC50 [1] does the source give for O=C(c1ccc(-c2cccc(F)c2)o1)N1CCc2ccccc2C1 here?
The EC50 was 20.5 µM.

For O=C(c1ccc(-c2c(F)cccc2F)o1)N1CCCc2ccccc21, which EC50 [1] is on record?
Its EC50 is 19.6 µM.

For O=C(c1ccc(-c2ccccc2[N+](=O)[O-])o1)N1CCc2ccccc2C1, which EC50 [1] is on record?
Its EC50 is 15.2 µM.

For COc1cc2c(cc1OC)CN(C(=O)c1ccc(-c3ccc(Cl)cc3)o1)CC2, which Activity [2] is on record?
The Activity was under 15%.

What about the Activity [3] of the same compound?
Its Activity is 89.6%.

What about the fold change (FC) [4] of the same compound?
Its fold change (FC) is 6.8.

And the EC50 [1]?
Its EC50 is 3.27 µM.

For O=C(c1ccc(-c2ccccc2)o1)N1CCc2ccccc2C1, which EC50 [1] is on record?
Its EC50 is 8.29 µM.

Which EC50 [1] does the source give for O=C(c1ccc(-c2cccc([N+](=O)[O-])c2)o1)N1CCc2ccccc2C1 here?
The EC50 was 20.4 µM.

Which EC50 [1] does the source give for COc1cc2c(cc1OC)CN(C(=O)c1ccc(-c3cccc(Cl)c3)o1)CC2 here?
The EC50 was 14.7 µM.

For COc1cc2c(cc1OC)CN(C(=O)c1ccc(-c3cccc(F)c3)o1)CC2, which EC50 [1] is on record?
The EC50 was 17.8 µM.

With O=C(c1ccc(-c2ccc(F)cc2F)o1)N1CCCc2ccccc21 as the compound, how does the EC50 [1] read?
Its EC50 is 17.3 µM.

With COc1cc2c(cc1OC)CN(C(=O)c1ccc(-c3c(F)cccc3F)o1)CC2 as the compound, how does the EC50 [1] read?
Its EC50 is 13 µM.

Which EC50 [1] does the source give for O=C(c1ccc(-c2cccc([N+](=O)[O-])c2)o1)N1CCCc2ccccc21 here?
The EC50 was 29.1 µM.

For O=C(c1ccc(-c2ccc([N+](=O)[O-])cc2)o1)N1CCc2ccccc2C1, which EC50 [1] is on record?
The EC50 was 12.5 µM.

Which EC50 [1] does the source give for COc1ccc(-c2ccc(C(=O)N3CCCc4ccccc43)o2)cc1 here?
Its EC50 is 6.82 µM.

Which EC50 [1] does the source give for O=C(c1ccc(-c2c(F)cccc2F)o1)N1CCc2ccccc2C1 here?
The EC50 was 15.3 µM.

Which EC50 [1] does the source give for COc1cc2c(cc1OC)CN(C(=O)c1ccc(-c3ccc(F)cc3)o1)CC2 here?
The EC50 was 8.48 µM.

Which EC50 [1] does the source give for O=C(c1ccc(-c2cccc(F)c2)o1)N1CCCc2ccccc21 here?
The EC50 was 27.4 µM.

For COc1cc2c(cc1OC)CN(C(=O)c1ccc(-c3ccccc3)o1)CC2, which EC50 [1] is on record?
Its EC50 is 6.72 µM.

Which Activity [3] does the source give for COc1ccc(CCN(C)CCCC(C#N)(c2ccc(OC)c(OC)c2)C(C)C)cc1OC (configuration not stated) [VERAPAMIL] here?
The Activity was 52.5%.

And the fold change (FC) [4]?
The fold change (FC) was 3.6.

What about the EC50 [1] of the same compound?
The EC50 was 20.5 µM.

For COc1cc2c(cc1OC)CN(C(=O)c1ccc(-c3ccc(F)cc3F)o1)CC2, which EC50 [1] is on record?
Its EC50 is 10.4 µM.

For COc1cc2c(cc1OC)CN(C(=O)c1ccc(-c3ccccc3Cl)o1)CC2, which EC50 [1] is on record?
Its EC50 is 8.18 µM.

Which results are given for COc1ccc(-c2ccc(C(=O)N3CCc4cc(OC)c(OC)cc4C3)o2)cc1?
Activity [2]: < 15%; Activity [3]: 97.8%; fold change (FC) [4]: 9.2; EC50 [1]: 0.89 µM

For O=C(c1ccc(-c2ccccc2F)o1)N1CCCc2ccccc21, which EC50 [1] is on record?
The EC50 was 17.9 µM.

Which EC50 [1] does the source give for COc1cc2c(cc1OC)CN(C(=O)c1ccc(-c3cccc([N+](=O)[O-])c3)o1)CC2 here?
The EC50 was 16.3 µM.

For O=C(c1ccc(-c2ccc([N+](=O)[O-])cc2)o1)N1CCCc2ccccc21, which EC50 [1] is on record?
Its EC50 is 15.5 µM.

For Cc1ccc(-c2ccc(C(=O)N3CCCc4ccccc43)o2)cc1, which EC50 [1] is on record?
The EC50 was 9.14 µM.

Which EC50 [1] does the source give for O=C(c1ccc(-c2ccc(F)cc2)o1)N1CCCc2ccccc21 here?
Its EC50 is 13.2 µM.

For COc1cc2c(cc1OC)CN(C(=O)c1ccc(-c3ccccc3[N+](=O)[O-])o1)CC2, which EC50 [1] is on record?
The EC50 was 13.9 µM.

Which EC50 [1] does the source give for COc1cc2c(cc1OC)CN(C(=O)c1ccc(-c3ccc([N+](=O)[O-])cc3)o1)CC2 here?
Its EC50 is 9.23 µM.

With O=C(c1ccc(-c2ccc(F)cc2F)o1)N1CCc2ccccc2C1 as the compound, how does the EC50 [1] read?
The EC50 was 12.7 µM.

Which EC50 [1] does the source give for O=C(c1ccc(-c2ccc(F)cc2)o1)N1CCc2ccccc2C1 here?
The EC50 was 10.4 µM.

For O=C(c1ccc(-c2cccc(Cl)c2)o1)N1CCCc2ccccc21, which EC50 [1] is on record?
Its EC50 is 17.4 µM.

For O=C(c1ccc(-c2ccc(Cl)cc2)o1)N1CCCc2ccccc21, which EC50 [1] is on record?
The EC50 was 8.28 µM.

With O=C(c1ccc(-c2ccc(Cl)cc2)o1)N1CCc2ccccc2C1 as the compound, how does the EC50 [1] read?
Its EC50 is 6.73 µM.

With O=C(c1ccc(-c2ccc(Br)cc2)o1)N1CCc2ccccc2C1 as the compound, how does the EC50 [1] read?
The EC50 was 7.82 µM.

With Cc1ccc(-c2ccc(C(=O)N3CCc4ccccc4C3)o2)cc1 as the compound, how does the EC50 [1] read?
The EC50 was 8.12 µM.

For COc1ccc(-c2ccc(C(=O)N3CCc4ccccc4C3)o2)cc1, which EC50 [1] is on record?
Its EC50 is 5.48 µM.

For COc1cc2c(cc1OC)CN(C(=O)c1ccc(-c3ccccc3F)o1)CC2, which EC50 [1] is on record?
The EC50 was 10.9 µM.

With O=C(c1ccc(-c2ccccc2[N+](=O)[O-])o1)N1CCCc2ccccc21 as the compound, how does the EC50 [1] read?
The EC50 was 19.3 µM.

Which EC50 [1] does the source give for O=C(c1ccc(-c2ccc(Br)cc2)o1)N1CCCc2ccccc21 here?
Its EC50 is 9.21 µM.
